Measured values taken from ChEMBL document CHEMBL1140225, “Design of annulated pyrazoles as inhibitors of HIV-1 reverse transcriptase” (J Med Chem, 2008).

Columns and labels:
[1] = target: Human immunodeficiency virus type 1 reverse transcriptase (Human immunodeficiency virus 1, UniProt Q72547); test: Inhibition of RNA-dependent DNA polymerase activity of wild type HIV1 reverse transcriptase by SPA
[2] = test system: Human immunodeficiency virus; test: Antiviral activity against […] HIV HXB2 with reverse transcriptase […]/Tyr181Cys mutation in human MT4 cells assessed as protection against virus-induced cell death after 5 days by MTT assay; assay type: functional, organism-based; conditions: Human immunodeficiency virus 1, MT4, 120 h
[3] = test system: Human immunodeficiency virus; test: Antiviral activity against wild type HIV HXB2 in human MT4 cells assessed as protection against virus-induced cell death after 5 days by MTT assay; assay type: functional, organism-based; conditions: Human immunodeficiency virus 1, MT4, 120 h
[4] = target: Human immunodeficiency virus type 1 reverse transcriptase (Human immunodeficiency virus 1, UniProt Q72547, K103N/Y181C); test: Inhibition of RNA-dependent DNA polymerase activity of HIV1 reverse transcriptase Lys103Asn/Tyr181Cys mutant by SPA
[5] = test system: Human immunodeficiency virus; test: Antiviral activity against NNRTI-resistant HIV HXB2 with reverse transcriptase 188H mutation in human MT4 cells assessed as protection against virus-induced cell death after 5 days by MTT assay; assay type: functional, organism-based; conditions: Human immunodeficiency virus 1, MT4
Procedure, shortened: (§1)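 MT4 cells in log-phase growth (2 × 10⁶) infected with HXB2-strain HIV at 0.0001 infectious units/cell for 1 h at 37 °C, washed in PBS, then plated at 3.5 × 10⁴ cells/well. Serial 2-fold dilutions, four replicates, final 625-1.22 nM, in RPMI 1640/10% FCS. Incubated 5 days at 37 °C, 5% CO₂. MTT added for 2 h, absorbance read at 540/690 nm. % protection vs uninfected and virus controls; IC50 taken from plot against log concentration.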

[6] = test system: Human immunodeficiency virus; test: Antiviral activity against NNRTI-resistant HIV HXB2 with reverse transcriptase 101E mutation in human MT4 cells assessed as protection against virus-induced cell death after 5 days by MTT assay; assay type: functional, organism-based; conditions: Human immunodeficiency virus 1, MT4, 120 h; procedure, shortened: as §1
[7] = Half life in dog at 0.5 mg/kg, iv; conditions: in vivo
[8] = test system: Human immunodeficiency virus; test: Antiviral activity against NNRTI-resistant HIV HXB2 with reverse transcriptase 103N mutation in human MT4 cells assessed as protection against virus-induced cell death after 5 days by MTT assay; assay type: functional, organism-based; conditions: Human immunodeficiency virus 1, MT4, 120 h; procedure, shortened: as §1
[9] = test system: Human immunodeficiency virus; test: Antiviral activity against NNRTI-resistant HIV HXB2 isolate 29 with reverse transcriptase K103, Y181 mutation in human MT4 cells assessed as protection against virus-induced cell death after 5 days by MTT assay; assay type: functional, organism-based; conditions: Human immunodeficiency virus 1, MT4, 120 h
[10] = Clearance in rat at 0.5 mg/kg, iv; conditions: in vivo
[11] = Volume of distribution at steady state in dog at 0.5 mg/kg, iv; conditions: in vivo, read-out: Vdss
[12] = test system: Human immunodeficiency virus; test: Antiviral activity against NNRTI-resistant HIV HXB2 with reverse transcriptase 100I mutation in human MT4 cells assessed as protection against virus-induced cell death after 5 days by MTT assay; assay type: functional, organism-based; conditions: Human immunodeficiency virus 1, MT4, 120 h; procedure, shortened: as §1
[13] = test system: Human immunodeficiency virus; test: Antiviral activity against NNRTI-resistant HIV HXB2 isolate 16 with reverse transcriptase K103, P225 mutation in human MT4 cells assessed as protection against virus-induced cell death after 5 days by MTT assay; assay type: functional, organism-based; conditions: Human immunodeficiency virus 1, MT4, 120 h
[14] = test system: Human immunodeficiency virus; test: Antiviral activity against NNRTI-resistant HIV HXB2 isolate 21 with reverse transcriptase K103, V179, Y181 mutation in human MT4 cells assessed as protection against virus-induced cell death after 5 days by MTT assay; assay type: functional, organism-based; conditions: Human immunodeficiency virus 1, MT4, 120 h
[15] = Half life in monkey at 0.5 mg/kg, iv; conditions: rhesus monkey, in vivo
[16] = Clearance in monkey at 0.5 mg/kg, iv; conditions: rhesus monkey, in vivo
[17] = test system: Human immunodeficiency virus; test: Antiviral activity against NNRTI-resistant HIV HXB2 with reverse transcriptase 190S mutation in human MT4 cells assessed as protection against virus-induced cell death after 5 days by MTT assay; assay type: functional, organism-based; conditions: Human immunodeficiency virus 1, MT4, 120 h; procedure, shortened: as §1
[18] = test system: Human immunodeficiency virus; test: Antiviral activity against NNRTI-resistant HIV HXB2 with reverse transcriptase 138K mutation in human MT4 cells assessed as protection against virus-induced cell death after 5 days by MTT assay; assay type: functional, organism-based; conditions: Human immunodeficiency virus 1, MT4, 120 h; procedure, shortened: as §1
[19] = test system: Human immunodeficiency virus; test: Antiviral activity against NNRTI-resistant HIV HXB2 isolate 17 with reverse transcriptase A98, K103, Y181 mutation in human MT4 cells assessed as protection against virus-induced cell death after 5 days by MTT assay; assay type: functional, organism-based; conditions: Human immunodeficiency virus 1, MT4, 120 h
[20] = test system: Human immunodeficiency virus; test: Antiviral activity against NNRTI-resistant HIV HXB2 isolate 20 with reverse transcriptase K103, Y181 mutation in human MT4 cells assessed as protection against virus-induced cell death after 5 days by MTT assay; assay type: functional, organism-based; conditions: Human immunodeficiency virus 1, MT4, 120 h
[21] = test system: Human immunodeficiency virus; test: Antiviral activity against NNRTI-resistant HIV HXB2 with reverse transcriptase 225H mutation in human MT4 cells assessed as protection against virus-induced cell death after 5 days by MTT assay; assay type: functional, organism-based; conditions: Human immunodeficiency virus 1, MT4; procedure, shortened: as §1
[22] = Half life in rat at 0.5 mg/kg, iv; conditions: in vivo
[23] = test system: Human immunodeficiency virus; test: Antiviral activity against NNRTI-resistant HIV HXB2 with reverse transcriptase 106A mutation in human MT4 cells assessed as protection against virus-induced cell death after 5 days by MTT assay; assay type: functional, organism-based; conditions: Human immunodeficiency virus 1, MT4, 120 h; procedure, shortened: as §1
[24] = Volume of distribution at steady state in monkey at 0.5 mg/kg, iv; conditions: rhesus monkey, in vivo, read-out: Vdss
[25] = Volume of distribution at steady state in rat at 0.5 mg/kg, iv; conditions: in vivo, read-out: Vdss
[26] = Clearance in dog at 0.5 mg/kg, iv; conditions: in vivo
[27] = test system: Human immunodeficiency virus; test: Antiviral activity against wild type HIV HXB2 in human MT4 cells assessed as protection against virus-induced cell death after 5 days by MTT assay in presence of 40% human serum; assay type: functional, organism-based; conditions: Human immunodeficiency virus 1, MT4, 120 h

`N#Cc1cc(Cl)cc(Oc2c(Br)ccc(Cc3n[nH]c4ncccc34)c2F)c1` showed an IC50 [1] of 8 nM, an EC50 [2] of 12 nM and an EC50 [3] of 1 nM.
In the case of `N#Cc1cc(Cl)cc(Oc2c(Br)ccc(Cc3n[nH]c4nccnc34)c2F)c1`, the IC50 [1] is reported as 3 nM, the EC50 [2] is reported as greater than 100 nM and the EC50 [3] is reported as less than 25 nM. For the same compound, the IC50 [4] was 14 nM.
For `Cn1ccc2c(Cc3ccc(Br)c(Oc4cc(Cl)cc(C#N)c4)c3F)n[nH]c2c1=O`, the IC50 [1] was 8 nM, the EC50 [2] was 97 nM and the EC50 [3] was 4 nM. It also gave an IC50 [4] of 12 nM.
In the case of `N#Cc1cc(Cl)cc(Oc2c(Br)ccc(Cc3n[nH]c4c(N)cccc34)c2F)c1`, the IC50 [1] is reported as 24 nM, the EC50 [2] is reported as 84 nM and the EC50 [3] is reported as 8 nM. For the same compound, the IC50 [4] was 22 nM.
`N#Cc1cc(Cl)cc(Oc2c(Cl)ccc(Cc3n[nH]c4nnccc34)c2F)c1` showed an EC50 [5] of less than 1 nM, an EC50 [6] of 2 nM and a half-life [7] of 5.6 h. It also gave an EC50 [8] of less than 1 nM, an IC50 [9] of 2 nM and a clearance [10] of 2.9 mL/min/kg. For the same compound, the Vd [11] was 0.99 L/kg, the EC50 [12] was less than 1 nM and the IC50 [13] was 3 nM. The IC50 [14] was 3 nM, the half-life [15] was 12.2 h and the clearance [16] was 1.3 mL/min/kg. It also gave an EC50 [17] of less than 1 nM, an EC50 [18] of 2 nM and an EC50 [3] of 1 nM. The IC50 [19] was 5 nM, the IC50 [20] was 4 nM and the EC50 [21] was less than 1 nM. For the same compound, the half-life [22] was 4.2 h, the EC50 [23] was 2 nM and the Vd [24] was 1.21 L/kg. The Vd [25] was 0.91 L/kg, the clearance [26] was 4.6 mL/min/kg and the EC50 [27] was 5 nM.
